Laboratory results published in ChEMBL document CHEMBL4732237, “Discovery of 4-alkoxy-2-aryl-6,7-dimethoxyquinolines as a new class of topoisomerase I inhibitors endowed with potent in vitro anticancer activity” (2021).

Experiments:
Format in all cases: functional
[1] = system: HL-60(TB); assay: Growth inhibition of human HL-60(TB) cells incubated for 48 hrs by sulforhodamine B assay
Method in brief: (§1)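 NCI-60 five-dose screen. Cells in RPMI 1640 with 5% FBS and 2 mM L-glutamine were plated at 5000–40,000 cells/well and preincubated 24 h at 37 °C, 5% CO2. Drugs in DMSO were given at five serial 10-fold or ½-log dilutions for 48 h. Adherent cells fixed with 10% TCA (final); suspension cells fixed after settling. SRB stained; A515. GI50 from [(Ti-Tz)/(C-Tz)]x100 = 50.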

[2] = system: A549; assay: Growth inhibition of human A549 cells incubated for 48 hrs by sulforhodamine B assay
Method in brief: (§2)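 NCI five-dose screen covering 0.01–100 µM, prepared as 10-fold or ½-log dilutions from DMSO stock. Cells in RPMI 1640 with 5% FBS were exposed for 48 h at 37 °C after 24 h preincubation. Adherent cells were fixed with TCA (final 10%) and suspension cells were settled before fixing. Stain was SRB, read at 515 nm. GI50 = 50% reduction in net protein increase versus control, with Tz taken at drug addition.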

[3] = system: COLO 205; assay: Growth inhibition of human COLO 205 cells incubated for 48 hrs by sulforhodamine B assay; method in brief: as §2
[4] = system: HCT-29; assay: Growth inhibition of human […] cells incubated for 48 hrs by sulforhodamine B assay; method in brief: as §2
[5] = system: IGROV-1; assay: Growth inhibition of human IGROV-1 cells incubated for 48 hrs by sulforhodamine B assay; method in brief: as §2
[6] = system: OVCAR-4; assay: Growth inhibition of human OVCAR-4 cells incubated for 48 hrs by sulforhodamine B assay
Method in brief: (§3)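 NCI five-dose screen (0.01–100 µM; five concentrations plus control). Cells grown in RPMI 1640/5% FBS/2 mM L-glutamine and preincubated 24 h, with time-zero plates TCA-fixed. Drug exposure 48 h at 37 °C, followed by SRB protein staining and reading at 515 nm. GI50 is the concentration at [(Ti-Tz)/(C-Tz)]×100 = 50.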

[7] = system: NCI/ADR-RES; assay: Growth inhibition of human NCI/ADR-RES cells incubated for 48 hrs by sulforhodamine B assay; method in brief: as §3
[8] = system: SK-OV-3; assay: Growth inhibition of human SK-OV-3 cells incubated for 48 hrs by sulforhodamine B assay; method in brief: as §3
[9] = system: T47D; assay: Growth inhibition of human T47D cells incubated for 48 hrs by sulforhodamine B assay
Method in brief: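 NCI five-dose assay, with drug stocks in DMSO diluted in medium to five concentrations (10-fold or ½-log series). Cells in RPMI 1640/5% FBS were pre-incubated 24 h, and time-zero plates were TCA-fixed at drug addition. After 48 h at 37 °C, cells were TCA-fixed, SRB-stained and read at 515 nm. GI50 is from [(Ti-Tz)/(C-Tz)]×100 = 50, TGI from Ti = Tz, and LC50 from [(Ti-Tz)/Tz]×100 = -50.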

[10] = system: MDA-MB-468; assay: Growth inhibition of human MDA-MB-468 cells incubated for 48 hrs by sulforhodamine B assay; method in brief: as §2
[11] = Growth inhibition of human leukemia cell line incubated for 48 hrs by sulforhodamine B assay; conditions: leukaemia cell line; method in brief: as §1
[12] = Growth inhibition of human Non-small cell lung cancer cell line incubated for 48 hrs by sulforhodamine B assay; method in brief: as §1
[13] = system: Colon cancer cell line; assay: Growth inhibition of human colon cancer cell line incubated for 48 hrs by sulforhodamine B assay; method in brief: as §1
[14] = system: CNS carcinoma cell; assay: Growth inhibition of human CNS carcinoma cell incubated for 48 hrs by sulforhodamine B assay; method in brief: as §1
[15] = system: Melanoma cell line; assay: Growth inhibition of human Melanoma cell line incubated for 48 hrs by sulforhodamine B assay; method in brief: as §1
[16] = system: Ovarian cancer cell line; assay: Growth inhibition of human Ovarian cancer cell line incubated for 48 hrs by sulforhodamine B assay; method in brief: as §1
[17] = Growth inhibition of human Renal cancer cell line incubated for 48 hrs by sulforhodamine B assay; method in brief: as §1
[18] = Growth inhibition of human Prostate tumor cell line incubated for 48 hrs by sulforhodamine B assay; method in brief: as §1
[19] = Growth inhibition of human Breast cancer cell line incubated for 48 hrs by sulforhodamine B assay; method in brief: as §1

SMILES: COc1cc2nc(-c3ccc(C(F)(F)F)cc3)cc(OCCCN3CCOCC3)c2cc1OC
- GI50 [1]: 9.58 µM
- GI50 [2]: 1.04 µM
- GI50 [3]: 0.529 µM
- GI50 [4]: 0.54 µM
- GI50 [5]: 0.83 µM
- GI50 [6]: 10.3 µM
- GI50 [7]: 0.64 µM
- GI50 [8]: 5.04 µM
- GI50 [9]: 0.654 µM
- GI50 [10]: 1.24 µM

SMILES: COc1cc2nc(-c3ccc(Cl)cc3)cc(OCCCN3CCC(O)CC3)c2cc1OC
- GI50 [1]: 4.27 µM
- GI50 [2]: 2.2 µM
- GI50 [3]: 0.532 µM
- GI50 [4]: 0.7 µM
- GI50 [5]: 0.923 µM
- GI50 [6]: 4.34 µM
- GI50 [7]: 0.925 µM
- GI50 [8]: 3.17 µM
- GI50 [9]: 2.26 µM
- GI50 [10]: 1.56 µM

SMILES: COc1cc2nc(-c3ccc(C(F)(F)F)cc3)cc(OCCCN3CCC(O)CC3)c2cc1OC
- GI50 [1]: 13.9 µM
- GI50 [2]: 1.65 µM
- GI50 [3]: 0.456 µM
- GI50 [4]: 0.486 µM
- GI50 [5]: 0.9 µM
- GI50 [6]: 9.14 µM
- GI50 [7]: 0.847 µM
- GI50 [8]: 10.6 µM
- GI50 [9]: 2.97 µM
- GI50 [10]: 1.63 µM

SMILES: COc1cc2nc(-c3ccc(C(F)(F)F)cc3)cc(OCCCN3CCCC3)c2cc1OC
- GI50 [1]: 1.84 µM
- GI50 [2]: 0.653 µM
- GI50 [3]: 0.401 µM
- GI50 [4]: 0.446 µM
- GI50 [5]: 0.592 µM
- GI50 [6]: 3.71 µM
- GI50 [7]: 0.458 µM
- GI50 [8]: 2.55 µM
- GI50 [9]: 0.472 µM
- GI50 [10]: 0.885 µM
- LC50 [11]: 81.6 µM
- TGI [11]: 6.17 µM
- LC50 (concentration killing 50% of cells) [12]: 57.9 µM
- TGI [12]: 12.7 µM
- LC50 [13]: 50.4 µM
- TGI [13]: 8.07 µM
- LC50 [14]: 44.9 µM
- TGI [14]: 11.7 µM
- LC50 (50% lethal concentration) [15]: 23.7 µM
- TGI [15]: 4.08 µM
- LC50 [16]: 81 µM
- TGI [16]: 28.1 µM
- LC50 (concentration giving 50% net cell kill) [17]: 40.1 µM
- TGI [17]: 10.2 µM
- LC50 (concentration killing 50% of cells) [18]: 89.5 µM
- TGI [18]: 16.8 µM
- LC50 [19]: 40.8 µM
- TGI [19]: 6.8 µM

SMILES: COc1cc2nc(-c3ccc(Cl)cc3)cc(OCCCN3CCCCC3)c2cc1OC
- GI50 [2]: 1.9 µM
- GI50 [3]: 0.582 µM
- GI50 [4]: 0.492 µM
- GI50 [5]: 0.838 µM
- GI50 [6]: 3.85 µM
- GI50 [7]: 0.898 µM
- GI50 [9]: 1.31 µM
- GI50 [10]: 1.39 µM

SMILES: COc1cc2nc(-c3ccc(Cl)cc3)cc(OCCCN3CCCC3)c2cc1OC
- GI50 [1]: 2.72 µM
- GI50 [2]: 1.52 µM
- GI50 [3]: 0.459 µM
- GI50 [4]: 0.454 µM
- GI50 [5]: 0.881 µM
- GI50 [6]: 3 µM
- GI50 [7]: 0.683 µM
- GI50 [8]: 2.42 µM
- GI50 [9]: 1.02 µM
- GI50 [10]: 1.28 µM
- LC50 [11]: 32 µM
- TGI [11]: 4.99 µM
- LC50 (concentration killing 50% of cells) [12]: 39.7 µM
- TGI [12]: 10.4 µM
- LC50 [13]: 39.1 µM
- TGI [13]: 8.31 µM
- LC50 [14]: 33.5 µM
- TGI [14]: 10.1 µM
- LC50 (50% lethal concentration) [15]: 14.6 µM
- TGI [15]: 4.26 µM
- LC50 [16]: 55.1 µM
- TGI [16]: 14.8 µM
- LC50 (concentration giving 50% net cell kill) [17]: 28.9 µM
- TGI [17]: 7.66 µM
- LC50 (concentration killing 50% of cells) [18]: 39.6 µM
- TGI [18]: 12.1 µM
- LC50 [19]: 29.6 µM
- TGI [19]: 5.8 µM

SMILES: COc1cc2nc(-c3ccc(C(F)(F)F)cc3)cc(OCCCN3CCCCC3)c2cc1OC
- GI50 [1]: 2.91 µM
- GI50 [2]: 0.722 µM
- GI50 [3]: 0.406 µM
- GI50 [4]: 0.415 µM
- GI50 [5]: 0.651 µM
- GI50 [6]: 2.91 µM
- GI50 [7]: 0.522 µM
- GI50 [8]: 2.3 µM
- GI50 [9]: 0.454 µM
- GI50 [10]: 1.03 µM
- LC50 [11]: 74.8 µM
- TGI [11]: 10.3 µM
- LC50 (concentration killing 50% of cells) [12]: 50.6 µM
- TGI [12]: 13.8 µM
- LC50 [13]: 40.8 µM
- TGI [13]: 10.3 µM
- LC50 [14]: 38.8 µM
- TGI [14]: 11.9 µM
- LC50 (50% lethal concentration) [15]: 19.9 µM
- TGI [15]: 4.14 µM
- LC50 [16]: 65.5 µM
- TGI [16]: 19.7 µM
- LC50 (concentration giving 50% net cell kill) [17]: 35 µM
- TGI [17]: 11 µM
- LC50 (concentration killing 50% of cells) [18]: 42.2 µM
- TGI [18]: 13.8 µM
- LC50 [19]: 43 µM
- TGI [19]: 9.29 µM

SMILES: COc1cc2nc(-c3ccc(Cl)cc3)cc(OCCCN3CCOCC3)c2cc1OC
- GI50 [2]: 2.02 µM
- GI50 [3]: 0.62 µM
- GI50 [4]: 0.61 µM
- GI50 [5]: 0.99 µM
- GI50 [7]: 1.15 µM
- GI50 [8]: 3 µM
- GI50 [9]: 1.96 µM
- GI50 [10]: 1.83 µM
